Laboratory results from ChEMBL document CHEMBL1122685, “Identification of an acridine photoaffinity probe for trypanocidal action” (1984).

Key:
Assay type in all cases: functional
Trypanosoma brucei [1] = assay: Trypanocidal activity against Trypanosoma brucei, exposure of parasites to compound prior to injection into mice at 10 e-5 M concentration in dark conditions
In short: (§1)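 T. brucei EATRO 110 was separated from blood on DEAE-cellulose and washed in Tris-saline-glucose (TSG). Parasites at 5×10^6/mL in TSG were gently rotated 10 min with drug at the final concentration, kept dark under a red safelight until injection. Swiss mice, five per group, received 5×10^5 parasites ip in 0.1 mL. Read-out was mean days survival ±SD over 30 days, against untreated-parasite controls.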

Trypanosoma brucei [2] = assay: Trypanocidal activity against Trypanosoma brucei, exposur of parasites to compound prior to injection into mice at 10 e-6 M concentration in presence of light; set-up: unit: days
In short: (§2)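 DEAE-purified T. brucei EATRO 110 at 5×10^6/mL in TSG was mixed with drug at the final concentration by gentle rotation for 10 min. Samples were light-activated for 10 min under a 30W fluorescent lamp 4 cm above. 5×10^5 treated parasites in 0.1 mL were injected ip into Swiss mice, five per group. Survival was scored daily for 30 days and reported as mean days ±SD, with untreated controls.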

Trypanosoma brucei [3] = assay: Trypanocidal activity against Trypanosoma brucei, exposure of parasites to compound prior to injection into mice at 10 e-4 M concentration in presence of light; set-up: unit: days; in short: as §2
Trypanosoma brucei [4] = assay: Trypanocidal activity against Trypanosoma brucei, exposure of parasites to compound prior to injection into mice at 10 e-5 M concentration in presence of light; set-up: unit: days; in short: as §2
Trypanosoma brucei [5] = assay: Trypanocidal activity against Trypanosoma brucei, exposure of parasites to compound prior to injection into mice at 10 e-4 M concentration in dark conditions; in short: as §1
Trypanosoma brucei [6] = assay: Trypanocidal activity against Trypanosoma brucei, exposure of parasites to compound prior to injection into mice at 10 e-6 M concentration in dark conditions; in short: as §1
Trypanosoma brucei [7] = assay: Compound is evaluated for trypanocidal activity against Trypanosoma brucei, by exposing the parasites directly to compound prior to injection to mice at 10 e-7 M concentration in dark conditions; set-up: unit: days; in short: as §1
Trypanosoma brucei [8] = assay: Compound is evaluated for trypanocidal activity against Trypanosoma brucei, by exposing the parasites directly to compound prior to injection to mice at 10 e-7 M concentration in presence of light; set-up: unit: days; in short: as §2
Trypanosoma brucei [9] = assay: Compound is evaluated for trypanocidal activity against Trypanosoma brucei, by exposing the parasites directly to compound prior to injection to mice at 10 e-6 M concentration (pre) in presence of light.
In short: (§3)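 Compound was irradiated 1 h before contact with T. brucei EATRO 110 (5×10^6/mL in TSG, final drug concentration). After 10 min gentle rotation, the mixture was irradiated again for 10 min under a 30W fluorescent lamp at 4 cm. 5×10^5 parasites in 0.1 mL were given ip to five Swiss mice per group. Read-out was mean days survival ±SD over 30 days, with untreated controls.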

Trypanosoma brucei [10] = assay: Compound is evaluated for trypanocidal activity against Trypanosoma brucei, by exposing the parasites directly to compound prior to injection to mice at 10 e-5 M concentration in presence of light; in short: as §2
Trypanosoma brucei [11] = assay: Compound is evaluated for trypanocidal activity against Trypanosoma brucei, by exposing the parasites directly to compound prior to injection to mice at 10 e-5 M concentration (pre) in presence of light; in short: as §3
Trypanosoma brucei [12] = assay: Compound is evaluated for trypanocidal activity against Trypanosoma brucei, by exposing the parasites directly to compound prior to injection to mice at 10 e-5 M concentration (pre) in dark conditions
In short: (§4)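 Drug was preirradiated 1 h with visible light, then added at the final concentration to T. brucei EATRO 110 (5×10^6/mL in TSG) and rotated 10 min. The parasites were then kept dark with a red safelight. Swiss mice, five per group, were injected ip with 0.1 mL holding 5×10^5 parasites. Mean days survival ±SD was scored over 30 days against untreated-parasite controls.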

Trypanosoma brucei [13] = assay: Compound is evaluated for trypanocidal activity against Trypanosoma brucei, by exposing the parasites directly to compound prior to injection to mice at 10 E-4 M concentration in presence of light; in short: as §2
Trypanosoma brucei [14] = assay: Compound is evaluated for trypanocidal activity against Trypanosoma brucei, by exposing the parasites directly to compound prior to injection to mice at 10 E-5 M concentration in dark conditions; in short: as §1
Trypanosoma brucei [15] = assay: Compound is evaluated for trypanocidal activity against Trypanosoma brucei, by exposing the parasites directly to compound prior to injection to mice at 10 E-6 M concentration in dark conditions; in short: as §1
Trypanosoma brucei [16] = assay: Compound is evaluated for trypanocidal activity against Trypanosoma brucei, by exposing the parasites directly to compound prior to injection to mice at 10 E-5 M concentration in presence of light; in short: as §2
Trypanosoma brucei [17] = assay: Compound is evaluated for trypanocidal activity against Trypanosoma brucei, by exposing the parasites directly to compound prior to injection to mice at 10 E-4 M concentration in dark conditions; in short: as §1
Trypanosoma brucei [18] = assay: Compound is evaluated for trypanocidal activity against Trypanosoma brucei, by exposing the parasites directly to compound prior to injection to mice at 10 E-6 M concentration in presence of light; in short: as §2
Trypanosoma brucei [19] = assay: Compound is evaluated for trypanocidal activity against Trypanosoma brucei, by exposing the parasites directly to compound prior to injection to mice at 10 e-6 M concentration (pre) in dark conditions; in short: as §4

Row | Compound | Activity (Trypanosoma brucei [1]) | Activity (Trypanosoma brucei [2]) | Activity (Trypanosoma brucei [3]) | Activity (Trypanosoma brucei [4]) | Mean survival time of infected mice (days) (Trypanosoma brucei [5]) | Activity (Trypanosoma brucei [6]) | Activity (Trypanosoma brucei [7]) | Activity (Trypanosoma brucei [8]) | Mean survival of mice (days) (Trypanosoma brucei [9]) | Activity (Trypanosoma brucei [10]) | Activity (Trypanosoma brucei [11]) | Activity (Trypanosoma brucei [12]) | Activity (Trypanosoma brucei [13]) | Activity (Trypanosoma brucei [14]) | Activity (Trypanosoma brucei [15]) | Activity (Trypanosoma brucei [16]) | Activity (Trypanosoma brucei [17]) | Activity (Trypanosoma brucei [18]) | Activity (Trypanosoma brucei [19])
1 | [N-]=[N+]=Nc1ccc(Nc2c3ccccc3nc3ccccc23)cc1 | 4 | 5.8 | 30 | 30 | 4.8 | 4.4 |  |  |  |  |  |  |  |  |  |  |  |  | 
2 | C[n+]1c2ccccc2cc2c(N)cccc21.[Cl-] | 4.6 | 4.2 | 30 | 6.4 | 30 | 4 |  |  |  |  |  |  |  |  |  |  |  |  | 
3 | CC[n+]1c(-c2ccccc2)c2cc(N=[N+]=[N-])ccc2c2ccc(N)cc21.[Cl-] |  | 30 |  |  |  | 4.6 | 4 | 27.4 |  |  |  |  |  |  |  |  |  |  | 
4 | [N-]=[N+]=Nc1ccc2cc3ccc(N=[N+]=[N-])cc3nc2c1 |  |  | 5.5 |  | 6 |  |  |  |  |  |  |  |  |  |  |  |  |  | 
5 | C[n+]1c2ccccc2cc2ccc(N)cc21.[Cl-] | 14.2 | 30 |  |  | 30 | 6.9 | 4.6 | 12.4 | 15.5 | 30 |  |  |  |  |  |  |  |  | 
6 | Nc1ccc2c(N)c3ccccc3nc2c1 | 8.1 | 17.4 | 30 | 30 | 30 | 5 | 5.2 | 15 | 27.8 |  |  |  |  |  |  |  |  |  | 
7 | Nc1c2ccccc2nc2cccc([N+](=O)[O-])c12 | 25.4 | 5.8 | 30 | 30 | 30 | 4.4 |  |  |  |  |  |  |  |  |  |  |  |  | 
8 | C[n+]1c2cc(N=[N+]=[N-])ccc2cc2ccc(N=[N+]=[N-])cc21.[Cl-] | 6 | 8.2 | 30 | 26.6 | 30 | 5.8 | 5.4 | 5.6 | 5.4 |  |  |  |  |  |  |  |  |  | 
9 | C[n+]1c2ccccc2cc2cc(N)ccc21.[Cl-] | 5.8 | 6 | 30 | 6.8 | 30 | 3.6 |  |  |  |  |  |  |  |  |  |  |  |  | 
10 | [N-]=[N+]=Nc1c2ccccc2nc2ccccc12 | 30 | 30 | 30 | 30 | 30 | 5 | 4.6 | 4 | 4.2 |  |  |  |  |  |  |  |  |  | 
11 | Nc1ccc(Nc2c3ccccc3nc3ccccc23)cc1 | 5 | 4.4 | 30 | 6.4 | 30 | 5.4 |  |  |  |  |  |  |  |  |  |  |  |  | 
12 | [N-]=[N+]=Nc1ccc2nc3ccccc3c(N)c2c1 | 5.4 | 11.6 | 30 | 30 | 9.8 | 4.8 | 4.6 | 6 | 4.6 |  |  |  |  |  |  |  |  |  | 
13 | C[n+]1c2ccccc2cc2cc(N=[N+]=[N-])ccc21.[Cl-] | 14.5 | 5.5 | 30 | 13.9 | 30 | 4.4 | 4.8 | 4.2 | 4.8 |  |  |  |  |  |  |  |  |  | 
14 | C[n+]1c2ccccc2cc2c(N=[N+]=[N-])cccc21.[Cl-] | 6.4 |  | 4.8 | 4.8 | 4.4 |  |  |  |  |  |  |  |  |  |  |  |  |  | 
15 | [N-]=[N+]=Nc1ccc2c(N)c3ccccc3nc2c1 | 6.3 | 7.6 | 26.8 | 14.2 | 25.3 | 5.8 |  |  |  |  | 5.2 |  |  |  |  |  |  |  | 
16 | C[n+]1c2ccccc2c(N=[N+]=[N-])c2ccccc21.[Cl-] | 3.6 | 6.8 | 30 | 20 | 30 | 5 | 5.2 | 6.2 | 8.6 |  |  |  |  |  |  |  |  |  | 
17 | [N-]=[N+]=Nc1ccc2cc3ccc(N)cc3nc2c1 | 5.5 | 11.2 | 30 | 12.7 | 8.3 | 4.6 | 5.7 | 5.9 | 5.4 |  | 5.2 | 5.2 |  |  |  |  |  |  | 
18 | Nc1cccc2nc3ccccc3c(N)c12 |  |  |  |  |  |  |  |  |  |  |  |  | 30 | 4.6 | 5.4 | 5.6 | 30 | 4.6 | 
19 | CN(C)CCCNc1c2ccccc2nc2cccc([N+](=O)[O-])c12 [NITRACRINE] | 5.7 | 22.9 | 30 | 30 | 30 | 5.7 | 6 | 6.6 | 10.4 |  |  |  |  |  |  |  |  |  | 
20 | C[n+]1c2cc(N)ccc2cc2ccc(N=[N+]=[N-])cc21.[Cl-] | 18.2 | 30 | 30 | 30 | 30 | 6.9 | 6.4 | 30 | 5.5 |  |  |  |  |  |  |  |  |  | 6.3
21 | [N-]=[N+]=Nc1c2ccccc2nc2cccc([N+](=O)[O-])c12 | 10 | 6 | 30 | 30 | 30 | 4.2 | 5.4 | 5 | 4 |  |  |  |  |  |  |  |  |  | 
22 | C[n+]1c2ccccc2c(N)c2ccccc21.[Cl-] | 5.4 | 5.8 | 30 | 21 | 30 | 4.2 |  |  | 6.2 |  |  |  |  |  |  |  |  |  | 
23 | C[n+]1c2ccccc2cc2ccc(N=[N+]=[N-])cc21.[Cl-] | 6.6 | 8.6 | 30 | 30 | 30 | 5.4 |  |  | 5 |  | 5.8 | 4.4 |  |  |  |  |  |  | 4.7
24 | C[n+]1c2cc(N)ccc2cc2ccc(N)cc21.[Cl-] [EUFLAVINE] | 30 | 30 |  | 30 | 30 | 6.9 | 6.3 | 17.8 | 30 |  |  |  |  |  |  |  |  |  | 7.8
